Legend:
Rattus norvegicus [1] = assay: Concentration was measured in mean heart/blood tissue of fasted Fischer 344 rats administered intravenously after 5 minute (radiolabeled with [125I]-; settings: in vivo, iv, 5 min
Rattus norvegicus [2] = assay: Concentration was measured in liver tissue of unfasted Fischer 344 rats administered intravenously after 2 minute (radiolabeled with [125I]-; type: ADME, organism-based; settings: in vivo, iv, 2 min
In short: (§1)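 Female Fischer 344 rats, 10-12 weeks old, 170-200 g, with food and water ad libitum. The 125I-fatty acid was taken up in ethanol, added dropwise to stirred 6% BSA at ~40 °C (final ethanol 10%), filtered, and given as 0.5 mL via lateral tail vein under ether anesthesia. Rats were killed by cervical fracture; blood was taken by cardiac puncture. Organs were rinsed, blotted, weighed and gamma-counted against injectate standards to give %ID/g. Five rats per time point.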

Rattus norvegicus [3] = assay: Concentration was measured in kidney tissue of unfasted Fischer 344 rats administered intravenously after 2 minute (radiolabeled with [125I]-; type: ADME, organism-based; settings: in vivo, iv, 2 min
In short: as §1

Rattus norvegicus [4] = assay: Concentration was measured in heart tissue of unfasted Fischer 344 rats administered intravenously after 60 minute (radiolabeled with [125I]-; type: ADME, organism-based; settings: in vivo, iv, 1 h
In short: as §1

Rattus norvegicus [5] = assay: Concentration was measured in mean heart/blood tissue of unfasted Fischer 344 rats administered intravenously after 10 minute (radiolabeled with [125I]-; type: ADME, organism-based; settings: iv, 10 min
In short: (§2)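 Female Fischer 344 rats, five per time point, each given 11 μCi of the ¹²⁵I-labeled fatty acid (~269 mCi/mmol) via a lateral tail vein in 0.5 mL of 6% BSA (10% ethanol) under ether anesthesia. Blood was drawn by cardiac puncture; organs were rinsed, weighed and gamma-counted against injectate standards. Output is % injected dose/g and mean heart/blood ratio.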

Rattus norvegicus [6] = assay: Concentration was measured in lungs tissue of unfasted Fischer 344 rats administered intravenously after 5 minute (radiolabeled with [125I]-; type: ADME, organism-based, Lung; settings: in vivo, iv, 5 min
In short: as §1

Rattus norvegicus [7] = assay: Concentration was measured in blood tissue of unfasted Fischer 344 rats administered intravenously after 10 minute (radiolabeled with [125I]-; type: ADME, organism-based; settings: in vivo, iv, 10 min
In short: as §1

Rattus norvegicus [8] = assay: Concentration was measured in mean heart/blood tissue of unfasted Fischer 344 rats administered intravenously after 2 minute (radiolabeled with [125I]-; type: ADME, organism-based; settings: in vivo, iv, 2 min
Rattus norvegicus [9] = assay: Concentration was measured in liver tissue of unfasted Fischer 344 rats administered intravenously after 60 minute (radiolabeled with [125I]-; type: ADME, organism-based; settings: in vivo, iv, 1 h
In short: as §1

Rattus norvegicus [10] = assay: Concentration was measured in thyroid tissue of unfasted Fischer 344 rats administered intravenously after 60 minute (radiolabeled with [125I]-; type: ADME, organism-based, Thyroid gland; settings: in vivo, iv, 1 h
In short: (§3)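 Female Fischer 344 rats, 10–12 weeks old (170–200 g), with food and water ad libitum, five per time point. The radioiodinated fatty acid was dissolved in ethanol, added to 6% BSA at ~40 °C (final 10% ethanol), filtered, and injected into a lateral tail vein (0.5 mL) under ether anesthesia. Blood was taken by cardiac puncture; organs were rinsed, blotted, weighed and gamma-counted against injectate standards. Output is % injected dose/g.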

Rattus norvegicus [11] = assay: Concentration was measured in heart tissue of unfasted Fischer 344 rats administered intravenously after 5 minute (radiolabeled with [125I]-; type: ADME, organism-based; settings: in vivo, iv, 5 min
In short: as §1

Rattus norvegicus [12] = assay: Concentration was measured in lungs tissue of unfasted Fischer 344 rats administered intravenously after 10 minute (radiolabeled with [125I]-; type: ADME, organism-based, Lung; settings: in vivo, iv, 10 min
In short: as §1

Rattus norvegicus [13] = assay: Concentration was measured in lungs tissue of unfasted Fischer 344 rats administered intravenously after 60 minute (radiolabeled with [125I]-; type: ADME, organism-based, Lung; settings: in vivo, iv, 1 h
In short: as §1

Rattus norvegicus [14] = species: Rattus norvegicus; assay: Specific activity was determined with radioiodinated iodine-125; type: functional
Rattus norvegicus [15] = assay: Concentration was measured in blood tissue of unfasted Fischer 344 rats administered intravenously after 2 minute (radiolabeled with [125I]-; type: ADME, organism-based; settings: in vivo, iv, 2 min
In short: as §1

Rattus norvegicus [16] = assay: Concentration was measured in mean heart/blood tissue of fasted Fischer 344 rats administered intravenously after 60 minute (radiolabeled with [125I]-; settings: in vivo, iv, 1 h
Rattus norvegicus [17] = assay: Concentration was measured in liver tissue f unfasted Fischer 344 rats administered intravenously after 10 minute (radiolabeled with [125I]-; type: ADME, organism-based; settings: in vivo, iv, 10 min
In short: as §1

Rattus norvegicus [18] = assay: Concentration was measured in blood tissue of unfasted Fischer 344 rats administered intravenously after 60 minute (radiolabeled with [125I]-; type: ADME, organism-based; settings: in vivo, iv, 1 h
In short: as §1

Rattus norvegicus [19] = assay: Concentration was measured in thyroid tissue of unfasted Fischer 344 rats administered intravenously after 10 minute (radiolabeled with [125I]-; type: ADME, organism-based, Thyroid gland; settings: in vivo, iv, 10 min
In short: as §2

Rattus norvegicus [20] = assay: Concentration was measured in heart tissue of unfasted Fischer 344 rats administered intravenously after 2 minute (radiolabeled with [125I]-; type: ADME, organism-based; settings: in vivo, iv, 2 min
In short: as §1

Rattus norvegicus [21] = assay: Concentration was measured in kidney tissue of unfasted Fischer 344 rats administered intravenously after 60 minute (radiolabeled with [125I]-; type: ADME, organism-based; settings: in vivo, iv, 1 h
In short: as §1

Rattus norvegicus [22] = assay: Concentration was measured in kidney tissue of unfasted Fischer 344 rats administered intravenously after 10 minute (radiolabeled with [125I]-; type: ADME, organism-based; settings: in vivo, iv, 10 min
In short: as §1

Rattus norvegicus [23] = assay: Concentration was measured in thyroid tissue of unfasted Fischer 344 rats administered intravenously after 5 minute (radiolabeled with [125I]-; type: ADME, organism-based, Thyroid gland; settings: in vivo, iv, 5 min
In short: as §3

Rattus norvegicus [24] = assay: Concentration was measured in heart tissue of unfasted Fischer 344 rats administered intravenously after 10 min (radiolabeled with [125I]-; type: ADME, organism-based; settings: in vivo, iv
In short: as §1

Rattus norvegicus [25] = assay: Concentration was measured in liver tissue of unfasted Fischer 344 rats administered intravenously after 5 minute (radiolabeled with [125I]-; type: ADME, organism-based; settings: in vivo, iv, 5 min
In short: as §1

Rattus norvegicus [26] = assay: Concentration was measured in kidney tissue of unfasted Fischer 344 rats administered intravenously after 5 minute (radiolabeled with [125I]-; type: ADME, organism-based; settings: in vivo, iv, 5 min
In short: as §1

Rattus norvegicus [27] = assay: Concentration was measured in blood tissue of unfasted Fischer 344 rats administered intravenously after 5 minute (radiolabeled with [125I]-; type: ADME, organism-based; settings: in vivo, iv, 5 min
In short: as §1

Rattus norvegicus [28] = assay: Concentration was measured in thyroid tissue of unfasted Fischer 344 rats administered intravenously after 2 minute (radiolabeled with [125I]-; type: ADME, organism-based, Thyroid gland; settings: in vivo, iv, 2 min
In short: as §3

Rattus norvegicus [29] = assay: Concentration was measured in lungs tissue of unfasted Fischer 344 rats administered intravenously after 2 minute (radiolabeled with [125I]-; type: ADME, organism-based, Lung; settings: in vivo, iv, 2 min
In short: as §1

For `CC(CCCCCCCCCCCCCCI)CC(=O)O` (centres undefined), the Distribution (Rattus norvegicus [1]) was 1.35%, the Distribution (Rattus norvegicus [2]) was 3.93% and the Distribution (Rattus norvegicus [3]) was 1.35%. For the same molecule, the Distribution (Rattus norvegicus [4]) was 0.95%, the Distribution (Rattus norvegicus [5]) was 1.35% and the Distribution (Rattus norvegicus [6]) was 1.03%. It also gave a Distribution (Rattus norvegicus [7]) of 1.31%, a Distribution (Rattus norvegicus [8]) of 1.09% and a Distribution (Rattus norvegicus [9]) of 0.95%. The Distribution (Rattus norvegicus [10]) was 217%, the Distribution (Rattus norvegicus [11]) was 1.93% and the Distribution (Rattus norvegicus [12]) was 1.16%. For the same molecule, the Distribution (Rattus norvegicus [13]) was 0.68%, the Specific activity (Rattus norvegicus [14]) was 0.269 Ci mM-1 and the Distribution (Rattus norvegicus [15]) was 2.47%. It also gave a Distribution (Rattus norvegicus [16]) of 1.32%, a Distribution (Rattus norvegicus [17]) of 2.54% and a Distribution (Rattus norvegicus [18]) of 0.72%. For the same molecule, the Distribution (Rattus norvegicus [19]) was 43.3%, the Distribution (Rattus norvegicus [20]) was 2.68% and the Distribution (Rattus norvegicus [21]) was 0.59%. For the same molecule, the Distribution (Rattus norvegicus [22]) was 0.96%, the Distribution (Rattus norvegicus [23]) was 30.2% and the Distribution (Rattus norvegicus [24]) was 1.77%. For the same molecule, the Distribution (Rattus norvegicus [25]) was 2.5%, the Distribution (Rattus norvegicus [26]) was 1.06% and the Distribution (Rattus norvegicus [27]) was 1.43%. The Distribution (Rattus norvegicus [28]) was 22.5% and the Distribution (Rattus norvegicus [29]) was 1.75%.

Reference: ChEMBL document CHEMBL1123146, “Design, synthesis, and evaluation of omega-iodovinyl- and omega-iodoalkyl-substituted methyl-branched long-chain fatty acids” (J Med Chem, 1985)
